# Bioassay records (PubChem)
# FGF22 binding: binders of human FGF22 protein, primary screen, FGF22 synaptogenesis inhibitor project, biophysical, thermal shift, single point; Fibroblast growth factor 22 (Homo sapiens), Q9HCT0; 1.5% of 340,000 active; recombinant FGF22 thermal shift, SYPRO orange fluorescence; percent of sucrose octasulfate shift, DMSO zero; activity (Tm shift, normalised), % at 9.99 µM;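 active = mean Tm shift, scaled 0 neutral to 100 positive control, at about 1.3% or above, every replicate too, limit read from the data; inconclusive = no clear call, values can overlap the other calls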
# Target sequence (Q9HCT0 whole entry, looked up): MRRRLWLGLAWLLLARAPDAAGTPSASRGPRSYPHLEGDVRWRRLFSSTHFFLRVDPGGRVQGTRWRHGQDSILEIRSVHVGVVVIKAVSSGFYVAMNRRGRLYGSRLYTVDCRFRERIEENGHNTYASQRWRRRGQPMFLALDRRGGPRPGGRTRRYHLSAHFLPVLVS
# FN deposit inh: inhibitors of fibronectin matrix deposition, primary screen, AH1F cells, Alexa488-fibronectin fluorescence, plate reader; AH1F fibroblasts, overnight; inhibition, % at 12.6 µM; 0.086% of 350,000 active; AID 743247, 2014;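 active = mean inhibition across replicates of 30% or more, regardless of how many single replicates reach that level; inconclusive = mean under 30% yet at least half of replicates reach 30%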;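 note: positive control wells lacked labelled fibronectin entirely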
#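 Material: AH1F fibroblast monolayer depositing Alexa488-labelled fibronectin into matrix | Input: 10000 AH1F cells/well | Medium: DMEM plus 2% serum, read in PBS | Reagent: Alexa488-fibronectin, 24 nM final in well | Compound dosing: One dose per compound, pinned | Schedule: 1 h adhesion, overnight exposure | Measured by: Fluorescence at 485 nm excitation, 525 nm emission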
# SIRT5 inh: SIRT5 desuccinylase inhibitors, primary screen, biochemical, fluorescence imaging, single point, set 5. Purified SirT5, succinyl-peptide AMC, trypsin-coupled fluorescence. inhibition, % at 15 µM. 1.1% of 330,000 active. AID 652115, 2013; in the data active = inhibition above about 15%; inconclusive = no clear call, values can overlap the other calls
# Target sequence (Q9NXA8 whole entry, looked up): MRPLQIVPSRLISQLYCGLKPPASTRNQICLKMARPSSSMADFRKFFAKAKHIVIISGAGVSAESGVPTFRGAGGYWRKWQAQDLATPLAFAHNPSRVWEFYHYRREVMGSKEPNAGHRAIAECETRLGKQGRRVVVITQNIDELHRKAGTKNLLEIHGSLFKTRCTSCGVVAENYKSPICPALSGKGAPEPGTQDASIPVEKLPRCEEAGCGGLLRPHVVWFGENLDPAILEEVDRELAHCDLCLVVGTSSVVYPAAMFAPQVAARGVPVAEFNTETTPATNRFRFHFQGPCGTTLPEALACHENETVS
# XiGFP reactiv: activators of inactive X chromosome reactivation, primary screen, imaging, XiGFP fibroblasts, GFP high-content imaging, set 2 | XiGFP mouse fibroblasts, % GFP-positive cells imaging, 3 d; cells co-treated with 5-aza-dC sensitizer; scaled so ellipticine positive control = 100% | activation, % at 7.58 µM | 0.055% of 360,000 active;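 active = mean normalized replicate activation at least 10% and every replicate at or above 10%; inconclusive = only one of the two criteria met; inactive = mean below 10% and not all replicates reach 10%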;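 note: 0% = median of on-plate neutral control wells and 100% = ellipticine 6 µM median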
#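 Material: XiGFP fibroblasts, SV40-immortalized; Buffer or medium: DMEM containing 5-aza-dC; Compound dosing: single point; Times: 3 days compound exposure.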
# ARNT TACC3 PPI: disruptors of ARNT/TACC3 protein interaction, primary screen, biochemical, AlphaScreen, single concentration; Transforming acidic coiled-coil-containing protein 3 (Homo sapiens), Q9Y6A5; inhibition, % at 9.99 µM; AID 623870, 2012; AlphaScreen His-ARNT PAS-B/GST-TACC3 binding, luminescence; TACC3 fragment carries E629A point mutation; 0.66% of 390,000 active;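 active = mean inhibition of replicates at least 50% and at least half of replicates each reaching 50%; inconclusive = half or more replicates reach 50% but mean below 50%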;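 note: 0% = complete ARNT plus TACC3 wells and 100% = ARNT alone without TACC3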
# DENV2 CPE: inhibitors of DENV2 cytopathic effect, primary screen, cell-based, plate reader, single concentration | DENV2-infected cells, cytopathic effect rescue | CPE inhibition, % at 9.99 µM | 1.7% of 350,000 active; in the data active = CPE inhibition above about 20%, passing the limit was not always enough; inconclusive = no clear call, values can overlap the other calls; tested in BHK-21 cells;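 note: 0% = median of neutral control wells and 100% = median of positive control wells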
# The depositor's hits bear a star; ? = inconclusive; · = no result shown. Hits are enriched below; roughly 3.8% of the tested compounds scored in any of these assays.
SMILES,FGF22 binding,FN deposit inh,SIRT5 inh,XiGFP reactiv,ARNT TACC3 PPI,DENV2 CPE
O=C(NC1CCCCC1)[C@@H]1[C@@H](CO)[C@@H]2Cn3c(cccc3=O)[C@@H]2N1CC1CCCC1,·,·,21*,0,·,-1
C[C@H]1CN([C@@H](C)CO)C(=O)c2cccc(NC(=O)Nc3ccccc3)c2O[C@@H]1CN(C)Cc1ccc(Cl)c(Cl)c1,0,-2,0,-1,10,-10
C[C@@H]1CN([C@H](C)CO)C(=O)Cc2cc(NS(=O)(=O)c3ccccc3)ccc2O[C@@H]1CN(C)C(=O)Nc1ccc2c(c1)OCO2,·,·,·,0,·,·
O=C(CC1C(=O)NCCN1Cc1ccc(-c2ccccc2)cc1)NCCc1ccccn1 (configuration not stated),0,·,0,0,1,-7
COc1ccc(S(=O)(=O)Nc2cccc3c2O[C@@H](CN(C)Cc2ccc4c(c2)OCO4)[C@@H](C)CN([C@H](C)CO)C3=O)cc1,0,·,4,1,-3,0
O=C(NC1CCCCC1)N[C@H]1CC[C@@H](CCNS(=O)(=O)c2ccc(F)cc2)O[C@@H]1CO,0,·,-1,0,12,7
CCC(CC)c1nnc(NC(=O)C2=NNC(=O)CC2)s1,43*,-2,2,0,6,-7
COc1ccc(N2CCN(c3ncnc4scc(-c5ccc(F)cc5)c34)CC2)cc1,0,-4,-3,0,9,2
C[C@H](CO)N1C[C@H](C)[C@@H](CN(C)C(=O)Nc2ccc(F)cc2)OCCCC[C@H](C)Oc2ccc(NS(=O)(=O)c3ccc(Cl)cc3)cc2C1=O,·,5,9,0,·,-6
CCN1C=C(C(C)=O)C(=O)CC1,43*,-2,·,0,-6,7
c1ccc(-c2cnn3c(-c4ccccc4)c(-c4ccccc4)nc3n2)cc1,·,·,·,99*,-2,·
CC(C)C#Cc1cnc2c(c1)C(=O)N([C@@H](C)CO)C[C@@H](C)[C@H](CN(C)C(=O)Nc1ccccc1F)O2,0,·,-1,0,-4,-6
C[C@H](CO)N1C[C@H](C)[C@H](CN(C)Cc2ccccc2)Oc2ccc(NC(=O)CCCCCC(=O)Nc3ccccc3N)cc2CC1=O,0,·,0,0,6,58*
COC(=O)Cn1cnc2sc3c(c2c1=O)CCCC3,43*,-23,-7,0,-3,0
CN(C)CCN(C(=O)c1ccc2c(c1)OCCO2)c1nc2ccc(Cl)cc2s1,0,-3,1,0,46*,-3
CCN1C(=O)[C@@H]2[C@@H](c3ccc(-c4ccc(OC)cc4)cc3)N3CCC[C@@]3(C(=O)OC)[C@@H]2C1=O,44*,14,1,0,7,·
Cc1ccc(C)c(OCCCCN2CCCCC2)c1,0,-6,·,0,-9,55*
CO[C@@H]1CN(C)C(=O)c2ccc(NC(=O)NC(C)C)cc2OC[C@H](C)N(C)C[C@H]1C,0,-2,0,0,1,1
CCc1nc(N2[C@H](CO)[C@H](c3ccccc3-c3ccc(F)cc3)[C@@H]2C#N)sc1C,·,2,-2,0,·,1
Cc1ccc(NC(=O)CN2C(=O)NC3(CCCc4ccccc43)C2=O)cc1S(=O)(=O)N1CCOCC1 (configuration not stated),44*,3,-4,0,0,11
CN(C)CC(=O)N[C@@H]1CC[C@H](CCn2cc(C3CCCC3)nn2)O[C@@H]1CO,0,-2,0,0,26,·
COc1cccc(NC(=O)N2CC(=O)N3[C@H](CO)[C@@H](c4ccc(C#CC5CCCC5)cc4)[C@H]3C2)c1,0,4,0,0,·,-1
COc1cccc(CNC(C)C(=O)Nc2ccc3c(c2)OCCO3)c1 (configuration not stated),0,·,·,0,-10,-8
N/C(=N\NC(=O)Nc1ccc(Cl)cc1)c1ccccn1,0,3,-1,0,66*,-1
CCCC(=O)Nc1ccc2c(c1)C(=O)N(C)[C@@H]1CC[C@H](CC(=O)NCCc3ccccc3)O[C@@H]1CO2,0,-3,-5,0,·,·
SMILES,FGF22 binding,FN deposit inh,SIRT5 inh,XiGFP reactiv,ARNT TACC3 PPI,DENV2 CPE
COC(=O)[C@@H]1[C@@H](CO)[C@@H]2Cn3c(ccc(-c4ccc(F)cc4)c3=O)[C@@H]2N1C(=O)C1CC1,0,·,-5,0,4,2
S=C(Nc1ccc2nccnc2c1)N1CCOCC1,0,-2,-1,0,46*,7
CC(C)(C)[S@@](=O)N1Cc2cc(C(=O)N[C@@H]3CCN(Cc4ccccc4)C3)nc(-c3cccc(-c4ccncc4)c3)c2[C@H]1CCO,0,16,7,0,·,-2
O=C(N[C@H]1CC[C@@H](CCNS(=O)(=O)c2ccc(Cl)cc2)O[C@@H]1CO)c1ccccn1,0,-7,-2,0,0,53*
COc1cccc(-c2cnc3c(c2)C(=O)N([C@H](C)CO)C[C@H](C)[C@H](CN(C)C(=O)NC2CCCC2)O3)c1,0,-6,-1,1,-5,-2
COC(=O)[C@@]12CCCN1[C@H](c1ccc(-c3ccccc3)cc1)[C@@H]1C(=O)N(C)C(=O)[C@@H]12,0,-7,-4,0,-8,66*
C[C@H]1CN([C@@H](C)CO)C(=O)c2cc(-c3ccncc3)cnc2O[C@H]1CN(C)Cc1ccc(F)cc1,0,-8,7,-1,44*,14
CCCC(=O)Nc1ccc2c(c1)OC[C@H](C)N(Cc1ccccc1F)C[C@@H](C)[C@H](OC)CN(C)C2=O,0,13,9,0,-10,-8
COc1ccc(NC(=O)N(C)C[C@H]2Oc3ccc(NC(=O)Cc4cn(C)c5ccccc45)cc3C(=O)N([C@H](C)CO)C[C@H]2C)cc1,0,·,0,-1,5,18
CO[C@@H]1CN(C)C(=O)c2cc(NC(=O)Nc3c(C)noc3C)ccc2OC[C@@H](C)N(CCC(F)(F)F)C[C@H]1C,0,-4,12,0,-1,5
COc1ccc2c3c([nH]c2c1)[C@@H](CO)N(Cc1ccc(F)cc1)CC31CN(C(=O)NC(C)C)C1,·,·,·,0,·,93*
Cc1cccc(NC(=O)CN2C(=O)S/C(=C\c3ccc(O)c([N+](=O)[O-])c3)C2=O)c1,44*,4,1,0,2,-2
O=C(C[C@@H]1C=C[C@@H](NC(=O)C2CC2)[C@H](CO)O1)Nc1ccccc1,0,·,1,0,-1,?
OCCNC(=S)Nc1cc(Cl)cc(Cl)c1,0,-4,-4,0,-1,1
CCN(C(=O)CCCCC(=O)N(CC)c1ccccc1)c1ccccc1,0,-13,-3,0,5,0
